Experimental data: ChEMBL document CHEMBL2321792, “Synthesis and antimalarial activity of 3,3-spiroanellated 5,6-disubstituted 1,2,4-trioxanes” (ACS Med Chem Lett, 2013)
Converted amounts (≈) assume the structure as drawn. The source made the active and inactive calls. No cut-off for these calls is given here.

Tests used:
[1] = test system: Plasmodium yoelii nigeriensis; experiment: Antimalarial activity against chloroquine, mefloquine and halofantrine-resistant Plasmodium yoelii nigeriensis infected in Swiss mouse assessed as suppression of parasitemia at 96 mg/kg, po administered for 4 days measured on day 4; format: functional; conditions: 96 h
In short: (§1)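 Swiss mice infected with multidrug-resistant P. yoelii nigeriensis were treated by the Peters procedure: 5 per group, dosed daily for 4 days, oral or i.m. Parasitaemia was read on day 4 against an untreated control group. Suppression = [(c − t)/c] × 100, where c is control and t is treated parasitaemia. 100% means parasites were below the detection limit.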

[2] = test system: Plasmodium yoelii nigeriensis; experiment: Antimalarial activity against chloroquine, mefloquine and halofantrine-resistant Plasmodium yoelii nigeriensis infected in Swiss mouse assessed as protection against parasite-induced mortality at 96 mg/kg, po administered for 4 days measured on day 28; format: functional, organism-based; design: dose 96 mg/kg, route po po po po po po po po po po po
In short: (§2)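 Peters 4-day test in Swiss mice infected with multidrug-resistant P. yoelii nigeriensis. Groups of 5 mice were dosed once daily for 4 days at the stated mg/kg, oral or i.m. Mice were followed to day 28. Protection is the percentage of treated mice surviving to day 28, read from the alive/total count per group.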

[3] = test system: Plasmodium yoelii nigeriensis; experiment: Antimalarial activity against chloroquine, mefloquine and halofantrine-resistant Plasmodium yoelii nigeriensis infected in Swiss mouse assessed as suppression of parasitemia at 96 mg/kg, im administered for 4 days measured on day 4; format: functional; conditions: 96 h, route intramuscular; in short: as §1
[4] = test system: Plasmodium yoelii nigeriensis; experiment: Antimalarial activity against chloroquine, mefloquine and halofantrine-resistant Plasmodium yoelii nigeriensis infected in Swiss mouse assessed as protection against parasite-induced mortality at 96 mg/kg, im administered for 4 days measured on day 28; format: functional, organism-based; design: dose 96 mg/kg; in short: as §2
[5] = test system: Plasmodium yoelii nigeriensis; experiment: Antimalarial activity against chloroquine, mefloquine and halofantrine-resistant Plasmodium yoelii nigeriensis infected in Swiss mouse assessed as suppression of parasitemia at 24 mg/kg, po administered for 4 days measured on day 4; format: functional; conditions: 96 h; in short: as §1
[6] = test system: Plasmodium yoelii nigeriensis; experiment: Antimalarial activity against chloroquine, mefloquine and halofantrine-resistant Plasmodium yoelii nigeriensis infected in Swiss mouse assessed as protection against parasite-induced mortality at 48 mg/kg, po administered for 4 days measured on day 28; format: functional; in short: as §2
[7] = test system: Plasmodium yoelii nigeriensis; experiment: Antimalarial activity against chloroquine, mefloquine and halofantrine-resistant Plasmodium yoelii nigeriensis infected in Swiss mouse assessed as suppression of parasitemia at 48 mg/kg, po administered for 4 days measured on day 4; format: functional; conditions: 96 h; in short: as §1
[8] = test system: Plasmodium yoelii nigeriensis; experiment: Antimalarial activity against chloroquine, mefloquine and halofantrine-resistant Plasmodium yoelii nigeriensis infected in Swiss mouse assessed as protection against parasite-induced mortality at 24 mg/kg, po administered for 4 days measured on day 28; format: functional; in short: as §2
[9] = Solubility of the compound in distilled water after 24 hrs by shake flask method; format: physicochemical
Cytochrome P450 1A2 = target: T1, Cytochrome P450 1A2 (Rattus norvegicus, UniProt P04799); experiment: Inhibition of CYP1A2 in rat liver microsome using phenacetin as substrate by HPLC-PDA analysis; format: ADME, microsomes
T1 sequence (P04799 whole entry): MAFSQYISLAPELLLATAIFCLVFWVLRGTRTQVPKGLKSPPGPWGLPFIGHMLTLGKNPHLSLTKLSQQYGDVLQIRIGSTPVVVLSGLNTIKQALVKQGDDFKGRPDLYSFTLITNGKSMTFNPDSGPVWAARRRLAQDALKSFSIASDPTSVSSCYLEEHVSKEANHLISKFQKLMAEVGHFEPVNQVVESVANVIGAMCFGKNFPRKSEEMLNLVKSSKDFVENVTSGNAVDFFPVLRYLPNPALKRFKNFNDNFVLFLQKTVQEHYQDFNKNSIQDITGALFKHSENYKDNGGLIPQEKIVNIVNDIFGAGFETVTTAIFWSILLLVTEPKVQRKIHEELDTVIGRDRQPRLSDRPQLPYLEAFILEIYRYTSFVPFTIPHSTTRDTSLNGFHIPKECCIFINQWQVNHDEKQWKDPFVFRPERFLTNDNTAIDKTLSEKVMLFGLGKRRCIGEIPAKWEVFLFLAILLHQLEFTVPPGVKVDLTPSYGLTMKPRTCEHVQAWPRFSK

Cytochrome P450 2D4 = target: T2, Cytochrome P450 2D4 (Rattus norvegicus, UniProt Q64680); experiment: Inhibition of CYP2D4 in rat liver microsome using dextromethorphan as substrate by HPLC-PDA analysis; format: ADME, microsomes
T2 sequence (Q64680 whole entry): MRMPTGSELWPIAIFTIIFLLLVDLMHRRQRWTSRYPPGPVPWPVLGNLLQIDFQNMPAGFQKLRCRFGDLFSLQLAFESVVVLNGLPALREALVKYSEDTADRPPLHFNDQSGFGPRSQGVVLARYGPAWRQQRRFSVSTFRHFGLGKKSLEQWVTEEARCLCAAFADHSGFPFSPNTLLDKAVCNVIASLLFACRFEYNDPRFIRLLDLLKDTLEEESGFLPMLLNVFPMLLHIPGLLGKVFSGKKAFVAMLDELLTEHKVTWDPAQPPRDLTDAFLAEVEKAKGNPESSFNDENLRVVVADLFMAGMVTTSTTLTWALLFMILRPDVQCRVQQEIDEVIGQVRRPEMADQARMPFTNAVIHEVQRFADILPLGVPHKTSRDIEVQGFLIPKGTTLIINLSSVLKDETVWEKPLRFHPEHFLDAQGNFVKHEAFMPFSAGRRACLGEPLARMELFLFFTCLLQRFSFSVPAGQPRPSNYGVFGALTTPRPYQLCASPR

Cytochrome P450 2C11 = target: T3, Cytochrome P450 2C11 (Rattus norvegicus, UniProt P08683); experiment: Inhibition of CYP2C11 in rat liver microsome using diclofenac as substrate by HPLC-PDA analysis; format: ADME, microsomes
T3 sequence (P08683 whole entry): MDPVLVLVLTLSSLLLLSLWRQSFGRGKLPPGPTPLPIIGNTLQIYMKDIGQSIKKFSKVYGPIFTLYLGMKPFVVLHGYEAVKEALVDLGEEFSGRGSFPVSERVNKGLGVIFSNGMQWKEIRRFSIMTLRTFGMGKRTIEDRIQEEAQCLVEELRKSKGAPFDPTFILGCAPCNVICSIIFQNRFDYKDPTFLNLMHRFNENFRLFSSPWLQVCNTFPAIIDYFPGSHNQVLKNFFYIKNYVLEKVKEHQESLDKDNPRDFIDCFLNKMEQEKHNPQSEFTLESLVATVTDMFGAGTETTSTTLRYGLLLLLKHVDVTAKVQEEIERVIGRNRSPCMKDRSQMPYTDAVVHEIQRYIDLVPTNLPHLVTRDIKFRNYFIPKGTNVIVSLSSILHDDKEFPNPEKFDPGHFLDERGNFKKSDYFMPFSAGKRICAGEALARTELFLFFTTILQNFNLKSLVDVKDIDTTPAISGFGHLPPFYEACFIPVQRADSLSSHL

[10] = Half life in rat liver microsomes at […] by HPLC-PDA analysis; format: ADME, Microsome
[11] = Distribution coefficient, log D of the compound at pH 7.4 by HPLC-PDA analysis; format: physicochemical; conditions: octanol/water
Plasma = experiment: Fraction unbound in rat plasma at 10 uM by ultra-filtration method; format: ADME, cell-free
[12] = Inhibition of CYP3A in rat liver microsome using testosterone as substrate by HPLC-PDA analysis; format: ADME, microsomes
[13] = Intrinsic clearance in rat liver microsomes at […] by HPLC-PDA analysis; format: ADME, Microsome; conditions: read-out: CLH
[14] = Metabolic stability in rat liver microsomes at […] after 30 mins by HPLC-PDA analysis; format: ADME, Microsome; conditions: read-out: Stability
[15] = test system: Plasmodium yoelii nigeriensis; experiment: Antimalarial activity against chloroquine, mefloquine and halofantrine-resistant Plasmodium yoelii nigeriensis infected in Swiss mouse assessed as suppression of parasitemia at 12 mg/kg, po administered for 4 days measured on day 4; format: functional; conditions: 96 h; in short: as §1
[16] = test system: Plasmodium yoelii nigeriensis; experiment: Antimalarial activity against chloroquine, mefloquine and halofantrine-resistant Plasmodium yoelii nigeriensis infected in Swiss mouse assessed as protection against parasite-induced mortality at 12 mg/kg, po administered for 4 days measured on day 28; format: functional, organism-based; design: dose 12 mg/kg; in short: as §2
[17] = Effective permeability coefficient of the compound in Sprague-Dawley rat intestine at 10 uM by In-situ single pass intestinal perfusion technique; format: ADME, tissue-based; conditions: other: in situ single pass intestinal perfusion, read-out: Peff

SMILES	inhibition in vivo at 96 mg/kg [1] [%]	Activity [2]	inhibition in vivo at 96 mg/kg [3] [%]	Activity [4]	also measured
C=C(c1ccc(F)cc1)[C@H]1OOC2(CCCC2)O[C@@H]1c1ccc(F)cc1 (relative stereo)	22.5	inactive	–	–	–
C=C(c1ccc(Br)cc1)[C@H]1OOC2(O[C@@H]1c1ccc(Br)cc1)C1CC3CC(C1)CC2C3 (relative stereo)	18.1	inactive	–	–	–
C=C(c1ccc(Cl)cc1)[C@H]1OOC2(CCCC2)O[C@@H]1c1ccc(Cl)cc1 (relative stereo)	63.6	inactive	–	–	–
C=C(c1ccc(C)cc1)[C@H]1OOC2(O[C@@H]1c1ccc(C)cc1)C1CC3CC(C1)CC2C3 (relative stereo)	36.7	inactive	5.76	inactive	–
C=C(c1ccc(F)cc1)[C@H]1OOC2(CCCCC2)O[C@@H]1c1ccc(F)cc1 (relative stereo)	42.5	inactive	–	–	–
C=C(c1ccc(C)cc1)[C@H]1OOC2(CCCCC2)O[C@@H]1c1ccc(C)cc1 (relative stereo)	–	–	16.6	inactive	inhibition in vivo at 24 mg/kg [5]: 49.6%; Activity [6]: inactive; inhibition in vivo at 48 mg/kg [7]: 89.4%; Activity [8]: inactive
CCO[C@H]1O[C@@H]2O[C@@]3(C)CC[C@H]4[C@H](C)CC[C@@H]([C@H]1C)[C@@]24OO3 [ARTEMOTIL]	–	–	–	–	solubility ([9]; buffer, 24 h): Insoluble; inhibition in vivo at 24 mg/kg [5]: 100%; Activity [6]: 100%; IC50 (Cytochrome P450 1A2): > 100 µM; IC50 (Cytochrome P450 2D4): > 100 µM; IC50 (Cytochrome P450 2C11): > 100 µM; half-life [10]: 47.4 min; logD [11]: 3.6; Fu (Plasma): 1%; inhibition in vivo at 48 mg/kg [7]: 100%; IC50 [12]: > 100 µM; microsomal CLint [13]: 36.6 µL/min/mg; Activity [8]: 20%; remaining at 0.5 h [14]: 50%
C=C(c1ccccc1)[C@H]1OOC2(CCCC2)O[C@@H]1c1ccccc1 (relative stereo)	23.8	inactive	46.9	inactive	–
C=C(c1ccc(OC)cc1)[C@H]1OOC2(O[C@@H]1c1ccc(OC)cc1)C1CC3CC(C1)CC2C3 (relative stereo)	24.6	inactive	–	–	–
C=C(c1ccc(Br)cc1)[C@H]1OOC2(CCCCC2)O[C@@H]1c1ccc(Br)cc1 (relative stereo)	100	–	–	–	–
C=C(c1ccccc1)[C@H]1OOC2(O[C@@H]1c1ccccc1)C1CC3CC(C1)CC2C3 (relative stereo)	32.4	inactive	44.8	inactive	–
C=C(c1ccc(Cl)cc1)[C@H]1OOC2(CCCCC2)O[C@@H]1c1ccc(Cl)cc1 (relative stereo)	100	–	3.45	inactive	solubility thermodynamic at 24 h ([9]; distilled water): 13 µM (≈ 5.27 µg/mL); inhibition in vivo at 24 mg/kg [5]: 100%; Activity [6]: Active; inhibition in vivo at 12 mg/kg [15]: 100%; Activity [16]: inactive; half-life [10]: 23 min; logD [11]: 4.23; Fu (Plasma): 0.8%; microsomal CLint [13]: 60.3 µL/min/mg; Activity [8]: 100%; Papp at 10 µM [17]: 113 ×10⁻⁶ cm/s
C=C(c1ccc(Br)cc1)[C@H]1OOC2(CCCC2)O[C@@H]1c1ccc(Br)cc1 (relative stereo)	–	–	–	–	inhibition in vivo at 24 mg/kg [5]: 98.6%; Activity [6]: 20%; inhibition in vivo at 48 mg/kg [7]: 100%; Activity [8]: inactive
C=C(c1ccccc1)[C@H]1OOC2(CCCCC2)O[C@@H]1c1ccccc1 (relative stereo)	34.5	inactive	22.3	inactive	–
C=C(c1ccc(Cl)cc1)[C@H]1OOC2(O[C@@H]1c1ccc(Cl)cc1)C1CC3CC(C1)CC2C3 (relative stereo)	77.2	–	–	–	–
C=C(c1ccc(C)cc1)[C@H]1OOC2(CCCC2)O[C@@H]1c1ccc(C)cc1 (relative stereo)	100	inactive	–	–	–
C=C(c1ccc(F)cc1)[C@H]1OOC2(O[C@@H]1c1ccc(F)cc1)C1CC3CC(C1)CC2C3 (relative stereo)	16.7	inactive	–	–	–
